Usually MIC stands for the smallest concentration in the dilution series that meets the test's criterion for growth inhibition. The low end stands for inhibition by little substance, the high end for a need for much substance.

We go through 14 compounds from ChEMBL document CHEMBL1154310, “Stereoselective synthesis and antimicrobial activity of benzofuran-based (1E)-1-(piperidin-1-yl)-N2-arylamidrazones” (2009).

What all share (type): functional
The subject of test [1] is Pseudomonas aeruginosa. Put plainly: Ratio of compound to amoxicilline activity against Pseudomonas aeruginosa at 5 mg/ml after 24 to 48 hrs by agar diffusion technique. On the technique in general: In agar diffusion tests the substance spreads into inoculated agar from a disc or well.
Test [2] has as its system Geotrichum candidum. Briefly: Ratio of compound to grisofulvin activity against Geotrichum candidum at 5 mg/ml after 24 to 48 hrs by agar diffusion technique.
The subject of test [3] is Bacillus subtilis. Briefly: Antibacterial activity against Bacillus subtilis at 5 mg/ml after 24 to 48 hrs by agar diffusion technique. The settings on record: read-out: IZ. In a few lines:
(§1)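 Hole-plate diffusion on nutrient agar (pH 6.2) seeded with clinical bacterial isolates. 1 cm wells were filled with 100 of a 5 mg/ml DMSO solution, with DMSO-only control wells and amoxicilline as the reference. Plates were held at 4 °C for 1 h, then incubated at 37 °C. Inhibition zone diameter was read after 24–48 h.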

Test [4] concerns Geotrichum candidum. Put plainly: Antifungal activity against Geotrichum candidum at 5 mg/ml after 24 to 48 hrs by agar diffusion technique. The following applies: read-out: IZ. In a few lines:
(§2)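 Clinical fungal or yeast isolates were seeded on malt extract agar (pH 5.4). 1 cm holes received 100 of test solution at 5 mg/ml in DMSO, with DMSO control holes and griseofulvin as the standard. Plates sat 1 h at 4 °C, then were incubated at 28 °C. Zone diameters were measured at 24–48 h.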

Test [5] has as its system Escherichia coli. Put plainly: Antibacterial activity against Escherichia coli at 5 mg/ml after 24 to 48 hrs by agar diffusion technique. The settings on record: read-out: IZ. In a few lines:
as §1

Test [6] relates to Candida albicans. Briefly: Ratio of compound to grisofulvin activity against Candida albicans at 5 mg/ml after 24 to 48 hrs by agar diffusion technique.
Test [7] has as its system Staphylococcus aureus. Put plainly: Antibacterial activity against Staphylococcus aureus at 5 mg/ml after 24 to 48 hrs by agar diffusion technique. The following applies: read-out: IZ. In a few lines: as §1
The test system of test [8] is Candida albicans. Briefly: Antifungal activity against Candida albicans at 5 mg/ml after 24 to 48 hrs by agar diffusion technique. The following applies: read-out: IZ. The method, boiled down: as §2
Test [9] has as its system Aspergillus fumigatus. Briefly: Ratio of compound to grisofulvin activity against Aspergillus fumigatus at 5 mg/ml after 24 to 48 hrs by agar diffusion technique.
In test [10] the test system is Aspergillus fumigatus. Briefly: Antifungal activity against Aspergillus fumigatus at 5 mg/ml after 24 to 48 hrs by agar diffusion technique. The settings on record: read-out: IZ. In a few lines: as §2
For test [11], the system named is Staphylococcus aureus. Put plainly: Ratio of compound to amoxicilline activity against Staphylococcus aureus at 5 mg/ml after 24 to 48 hrs by agar diffusion technique.
Test [12] relates to Staphylococcus aureus. Put plainly: Antibacterial activity against Staphylococcus aureus after 24 to 48 hrs by serial dilution technique. The method, boiled down:
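MIC by serial dilution: DMSO solutions started at a maximum of 500 and were diluted twofold in succession. Each dilution was inoculated with the test organism, and inhibition zones were measured by agar diffusion.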

In test [13] the test system is Syncephalastrum racemosum. Briefly: Ratio of compound to grisofulvin activity against Syncephalastrum racemosum at 5 mg/ml after 24 to 48 hrs by agar diffusion technique.
Test [14] concerns Escherichia coli. Briefly: Ratio of compound to amoxicilline activity against Escherichia coli at 5 mg/ml after 24 to 48 hrs by agar diffusion technique.
Test [15] has as its system Pseudomonas aeruginosa. Briefly: Antibacterial activity against Pseudomonas aeruginosa at 5 mg/ml after 24 to 48 hrs by agar diffusion technique. The settings on record: read-out: IZ. In a few lines:
as §1

The subject of test [16] is Syncephalastrum racemosum. Put plainly: Antifungal activity against Syncephalastrum racemosum at 5 mg/ml after 24 to 48 hrs by agar diffusion technique. The settings on record: read-out: IZ. In a few lines:
as §2

The subject of test [17] is Bacillus subtilis. Put plainly: Ratio of compound to amoxicilline activity against Bacillus subtilis at 5 mg/ml after 24 to 48 hrs by agar diffusion technique.

Values after ≈ are worked out from the molar mass of the structure shown.

Turning to `CC1(C)S[C@@H]2[C@H](NC(=O)[C@H](N)c3ccc(O)cc3)C(=O)N2[C@H]1C(=O)O` [AMOXICILLIN], the Ratio (with Pseudomonas aeruginosa [1]; in the test on Geotrichum candidum [2]; in the test with Candida albicans [6]; with Aspergillus fumigatus [9]; in the test on Staphylococcus aureus [11]; in [13]) was 1 each time. For the same compound, the Ratio in the test with Escherichia coli [14] and with Bacillus subtilis [17] was 1 each time. For the same compound, the zone of inhibition at 5000 µg/mL in the test on Bacillus subtilis [3] worked out at 24 mm; in the test with Geotrichum candidum [4] it was 10 mm; with Escherichia coli [5], 28 mm; in the test on Staphylococcus aureus [7], 30 mm; in the test on Candida albicans [8], 10 mm; with Aspergillus fumigatus [10], 25 mm. In addition, the zone of inhibition at 5000 µg/mL is 20 mm in the test with Pseudomonas aeruginosa [15] and 19 mm in [16]. The compound also returned an MIC with Staphylococcus aureus [12] of 50 µg/mL (≈ 137 µM).

Consider `Cc1c(C(=O)N/N=C(/C=C/c2ccccc2)C(=N/Nc2ccccc2)\N2CCCCC2)oc2ccccc12`, for which the Ratio in the test with Pseudomonas aeruginosa [1] amounted to 0; in the test with Geotrichum candidum [2] it was 0; with Candida albicans [6] it was 1.5; in the test on Aspergillus fumigatus [9], 0.84; in the test on Staphylococcus aureus [11] it was 0.53; in [13], 1. Also, the results for the Ratio in the test on Escherichia coli [14] and in the test on Bacillus subtilis [17] were 0.5 and 0.63, respectively. For the same compound, the zone of inhibition at 5000 µg/mL in the test with Bacillus subtilis [3] turned out to be 15 mm; in the test on Escherichia coli [5], 14 mm; with Staphylococcus aureus [7], 16 mm; in the test with Candida albicans [8], 15 mm; with Aspergillus fumigatus [10], 21 mm; in test [16] it was 19 mm.

Regarding `CC(=N\NC(=O)c1oc2ccccc2c1C)/C(Cl)=N/Nc1ccc(Br)cc1`, the Ratio in the test on Pseudomonas aeruginosa [1] came to 0; in the test with Geotrichum candidum [2] it was 0; in the test on Candida albicans [6], 1; with Aspergillus fumigatus [9], 0; in the test with Staphylococcus aureus [11], 0; in test [13] it was 0.26. The Ratio in the test with Escherichia coli [14] is 0; with Bacillus subtilis [17], 0.38. Further, the zone of inhibition at 5000 µg/mL in the test on Bacillus subtilis [3] is 9 mm; in the test on Candida albicans [8] it was 10 mm; in [16], 5 mm.

`CC(=N\NC(=O)c1oc2ccccc2c1C)/C(Cl)=N/Nc1ccccc1`: the Ratio with Pseudomonas aeruginosa [1] stood at 0; in the test on Geotrichum candidum [2], 0; in the test on Candida albicans [6], 0.6; in the test with Aspergillus fumigatus [9], 0; in the test on Staphylococcus aureus [11] it was 0; in test [13], 0. In addition, the Ratio with Escherichia coli [14] and in the test with Bacillus subtilis [17] was 0 in each case. For the same compound, the zone of inhibition at 5000 µg/mL with Candida albicans [8] is 6 mm.

Take `CC(=N\NC(=O)c1oc2ccccc2c1C)/C(=N/Nc1ccccc1)N1CCCCC1`: the Ratio in the test on Pseudomonas aeruginosa [1] was determined as 0; in the test on Geotrichum candidum [2] it was 0; with Candida albicans [6] it was 1.4; in the test with Aspergillus fumigatus [9], 1.12; in the test with Staphylococcus aureus [11], 0.5; in test [13], 0.84. Moreover, the results for the Ratio in the test with Escherichia coli [14] and with Bacillus subtilis [17] were 0.61 and 0, respectively. Further, the zone of inhibition at 5000 µg/mL in the test with Escherichia coli [5] is 17 mm; in the test with Staphylococcus aureus [7] it was 15 mm; with Candida albicans [8], 14 mm; in the test on Aspergillus fumigatus [10], 28 mm; in test [16] it was 16 mm.

`CC(=N\NC(=O)c1oc2ccccc2c1C)/C(Cl)=N/Nc1ccc([N+](=O)[O-])cc1`: the Ratio was determined as 0.25 in the test on Pseudomonas aeruginosa [1]; 0.5 with Geotrichum candidum [2]; 1.2 in the test on Candida albicans [6]; 0.56 in the test on Aspergillus fumigatus [9]; 0.4 in the test with Staphylococcus aureus [11]; 0 in test [13]. Besides, the Ratio in the test with Escherichia coli [14] was 0.36; with Bacillus subtilis [17], 0.25. Besides, the zone of inhibition at 5000 µg/mL with Bacillus subtilis [3] is 6 mm; with Geotrichum candidum [4], 5 mm; in the test with Escherichia coli [5], 10 mm; in the test on Staphylococcus aureus [7], 12 mm; in the test with Candida albicans [8], 12 mm; with Aspergillus fumigatus [10], 14 mm. Besides, the zone of inhibition at 5000 µg/mL in the test on Pseudomonas aeruginosa [15] was 5 mm.

`CC(=N\NC(=O)c1oc2ccccc2c1C)/C(=N/Nc1ccc([N+](=O)[O-])cc1)S(=O)(=O)c1ccccc1`: the Ratio came to 0 in the test on Pseudomonas aeruginosa [1]; 0 with Geotrichum candidum [2]; 1.5 in the test on Candida albicans [6]; 0 with Aspergillus fumigatus [9]; 0.27 in the test with Staphylococcus aureus [11]; 0 in [13]. Besides, the Ratio with Escherichia coli [14] is 0.21; in the test with Bacillus subtilis [17] it was 0.42. The zone of inhibition at 5000 µg/mL in the test on Bacillus subtilis [3] was determined as 10 mm; in the test on Escherichia coli [5], 6 mm; with Staphylococcus aureus [7] it was 8 mm; with Candida albicans [8], 15 mm.

On to `CC(=N\NC(=O)c1oc2ccccc2c1C)/C(Cl)=N/Nc1ccc(C)cc1`, for which the Ratio in the test with Pseudomonas aeruginosa [1] is listed as 0; in the test on Geotrichum candidum [2] it was 0; in the test with Candida albicans [6] it was 0.6; in the test on Aspergillus fumigatus [9], 0; in the test on Staphylococcus aureus [11] it was 0; in [13], 0. The Ratio in the test with Escherichia coli [14] is recorded as 0; with Bacillus subtilis [17] it was 0.29. Also, the zone of inhibition at 5000 µg/mL was determined as 7 mm in the test on Bacillus subtilis [3] and 6 mm in the test on Candida albicans [8].

Consider `C/C=N/NC(=O)c1oc2ccccc2c1C`, for which the Ratio was determined as 0 in the test with Pseudomonas aeruginosa [1]; 0 in the test on Geotrichum candidum [2]; 0.8 with Candida albicans [6]; 0 in the test with Aspergillus fumigatus [9]; 0.53 with Staphylococcus aureus [11]; 0 in test [13]. Besides, the Ratio was found to be 0.71 in the test on Escherichia coli [14] and 0 in the test on Bacillus subtilis [17]. Moreover, the zone of inhibition at 5000 µg/mL was found to be 20 mm in the test on Escherichia coli [5], 16 mm with Staphylococcus aureus [7] and 8 mm with Candida albicans [8].

As for `Cc1c(C(=O)N/N=C(/C=C/c2ccccc2)C(=N/Nc2ccc([N+](=O)[O-])cc2)\N2CCCCC2)oc2ccccc12`, the Ratio came out at 0 with Pseudomonas aeruginosa [1]; 0 in the test on Geotrichum candidum [2]; 1.7 in the test with Candida albicans [6]; 0 with Aspergillus fumigatus [9]; 0 in the test on Staphylococcus aureus [11]; 1.1 in test [13]. For the same compound, the Ratio in the test with Escherichia coli [14] worked out at 0.29; in the test on Bacillus subtilis [17] it was 0. For the same compound, the zone of inhibition at 5000 µg/mL with Escherichia coli [5] was determined as 8 mm; in the test on Candida albicans [8] it was 17 mm; in [16], 21 mm.

With `COc1ccc(N/N=C(Cl)/C(C)=N/NC(=O)c2oc3ccccc3c2C)cc1`, the Ratio in the test on Pseudomonas aeruginosa [1] worked out at 0; in the test with Geotrichum candidum [2], 0; in the test with Candida albicans [6] it was 1; in the test on Aspergillus fumigatus [9], 0; with Staphylococcus aureus [11], 0; in test [13], 0. Moreover, the Ratio in the test on Escherichia coli [14] and in the test with Bacillus subtilis [17] was 0 each time. Also, the zone of inhibition at 5000 µg/mL in the test on Candida albicans [8] was 10 mm.

Take `CC(=N\NC(=O)c1oc2ccccc2c1C)/C(=N/Nc1ccc([N+](=O)[O-])cc1)NO`: the Ratio in the test with Pseudomonas aeruginosa [1] was 0; in the test with Geotrichum candidum [2], 0; in the test with Candida albicans [6], 0.9; in the test with Aspergillus fumigatus [9], 0; in the test with Staphylococcus aureus [11], 0; in test [13] it was 1.05. Further, the Ratio in the test with Escherichia coli [14] and in the test on Bacillus subtilis [17] was 0 throughout. In addition, the zone of inhibition at 5000 µg/mL with Candida albicans [8] was determined as 9 mm; in [16] it was 20 mm.

As for `Cc1c(C(=O)N/N=C(/C=C/c2ccc(Cl)cc2)C(=N/Nc2ccc(Br)cc2)\N2CCCCC2)oc2ccccc12`, the Ratio is reported as 0 with Pseudomonas aeruginosa [1]; 0 in the test with Geotrichum candidum [2]; 1.4 in the test with Candida albicans [6]; 0 in the test on Aspergillus fumigatus [9]; 0.33 with Staphylococcus aureus [11]; 1.05 in [13]. For the same compound, the values for the Ratio in the test with Escherichia coli [14] and in the test on Bacillus subtilis [17] were 0.36 and 0.67, respectively. The zone of inhibition at 5000 µg/mL is 16 mm in the test with Bacillus subtilis [3]; 10 mm in the test on Escherichia coli [5]; 10 mm with Staphylococcus aureus [7]; 14 mm with Candida albicans [8]; 20 mm in test [16].

In the case of `Cc1c(C(=O)N/N=C/C=C/c2ccccc2)oc2ccccc12`, the Ratio came to 0 in the test with Pseudomonas aeruginosa [1]; 0 in the test on Geotrichum candidum [2]; 0.5 with Candida albicans [6]; 0 in the test on Aspergillus fumigatus [9]; 0 with Staphylococcus aureus [11]; 0 in [13]. For the same compound, the results for the Ratio in the test with Escherichia coli [14] and in the test with Bacillus subtilis [17] were 0 and 0.33, respectively. In addition, the zone of inhibition at 5000 µg/mL in the test on Bacillus subtilis [3] is 8 mm; with Candida albicans [8], 5 mm.
